Measurements as given in ChEMBL document CHEMBL4043283, “Discovery and Preclinical Development of IIIM-290, an Orally Active Potent Cyclin-Dependent Kinase Inhibitor” (J Med Chem, 2018).

Columns and labels:
[1] = molecular target: CDK2/Cyclin A2 (Homo sapiens) (UniProt P24941+P20248); test: Inhibition of CDK2/cyclin A (unknown origin) at 0.5 uM using histone H1 as substrate after 30 mins in presence of [33P]-gamma-ATP by filter binding assay relative to control; type: protein-complex assay
[2] = molecular target: CDK9/cyclin T1 (Homo sapiens) (UniProt O60563+P50750); test: Inhibition of CDK9/cyclin T1 (unknown origin) at 0.5 uM using YSPTSPSYSPTSPSYSPTSPKKK as substrate after 30 mins in presence of [33P]-gamma-ATP by filter binding assay relative to control; type: protein-complex assay
[3] = system: HL-60; test: Growth inhibition of human HL60 cells at 10 uM after 48 hrs by MTT assay relative to control; type: functional; details: HL-60, 48 h, read-out: GI
How it was run: (§1)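 Single-concentration primary screen at 10 μM by MTT assay. Cells were NCI-sourced cancer lines grown in appropriate medium at 37 °C, 95% humidity, 5% CO2. Growth inhibition is expressed relative to control.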

[4] = system: PC-3; test: Growth inhibition of human PC3 cells at 10 uM after 48 hrs by MTT assay relative to control; type: functional; details: PC-3, 48 h, read-out: GI; how it was run: as §1
[5] = system: MIA PaCa-2; test: Growth inhibition of human MIAPaCa2 cells at 10 uM after 48 hrs by MTT assay relative to control; type: functional; details: MIA PaCa-2, 48 h, read-out: GI; how it was run: as §1
[6] = system: MCF7; test: Growth inhibition of human MCF7 cells at 10 uM after 48 hrs by MTT assay relative to control; type: functional; details: MCF7, 48 h, read-out: GI; how it was run: as §1
[7] = system: Caco-2; test: Growth inhibition of human Caco2 cells at 10 uM after 48 hrs by MTT assay relative to control; type: functional; details: Caco-2, 48 h, read-out: GI; how it was run: as §1
[8] = molecular target: CDK2/Cyclin A2 (Homo sapiens, UniProt P24941); test: Inhibition of CDK2/cyclin A (unknown origin) using histone H1 as substrate after 30 mins in presence of [33P]-gamma-ATP by filter binding assay; type: protein-complex assay
[9] = molecular target: CDK9/cyclin T1 (Homo sapiens, UniProt P50750); test: Inhibition of CDK9/cyclin T1 (unknown origin) using YSPTSPSYSPTSPSYSPTSPKKK as substrate after 30 mins in presence of [33P]-gamma-ATP by filter binding assay; type: protein-complex assay
[10] = system: HL-60; test: Growth inhibition of human HL60 cells after 48 hrs by MTT assay; type: functional; details: HL-60, 48 h
How it was run: (§2)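 Cancer cell lines sourced from the National Cancer Institute (USA). Cells kept in appropriate growth medium at 37 °C, 95% humidity, 5% CO2. Antiproliferation read by tetrazolium (MTT) assay. GI50 values were determined only for compounds selected after an initial single-concentration screen.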

[11] = system: PC-3; test: Growth inhibition of human PC3 cells after 48 hrs by MTT assay; type: functional; details: PC-3, 48 h; how it was run: as §2
[12] = system: MIA PaCa-2; test: Growth inhibition of human MIAPaCa2 cells after 48 hrs by MTT assay; type: functional; details: MIA PaCa-2, 48 h; how it was run: as §2
[13] = system: MCF7; test: Growth inhibition of human MCF7 cells after 48 hrs by MTT assay; type: functional; details: MCF7, 48 h; how it was run: as §2
[14] = system: Caco-2; test: Growth inhibition of human Caco2 cells after 48 hrs by MTT assay; type: functional; details: Caco-2, 48 h; how it was run: as §2
[15] = species: Homo sapiens; test: Selectivity ratio of IC50 for CDK2/cyclin A (unknown origin) to IC50 for CDK9/cyclin T1 (unknown origin)
[16] = system: MIA PaCa-2; test: Cell cycle arrest in human MIAPaCa2 cells assessed as accumulation at G1 phase at 2 uM after 24 hrs by propidium iodide staining-based flow cytometric method (reference value: 36%); type: functional
[17] = system: MIA PaCa-2; test: Cell cycle arrest in human MIAPaCa2 cells assessed as accumulation at S phase at 2 uM after 24 hrs by propidium iodide staining-based flow cytometric method (reference value: 33%); type: functional
[18] = system: MIA PaCa-2; test: Cell cycle arrest in human MIAPaCa2 cells assessed as accumulation at G2 phase at 2 uM after 24 hrs by propidium iodide staining-based flow cytometric method (reference value: 30%); type: functional
[19] = system: MIA PaCa-2; test: Induction of apoptosis in human MIAPaCa2 cells at 2 uM after 24 hrs by propidium iodide staining-based flow cytometric method relative to control; type: functional

CDK9/cyclin T1, sequence (O60563 whole entry): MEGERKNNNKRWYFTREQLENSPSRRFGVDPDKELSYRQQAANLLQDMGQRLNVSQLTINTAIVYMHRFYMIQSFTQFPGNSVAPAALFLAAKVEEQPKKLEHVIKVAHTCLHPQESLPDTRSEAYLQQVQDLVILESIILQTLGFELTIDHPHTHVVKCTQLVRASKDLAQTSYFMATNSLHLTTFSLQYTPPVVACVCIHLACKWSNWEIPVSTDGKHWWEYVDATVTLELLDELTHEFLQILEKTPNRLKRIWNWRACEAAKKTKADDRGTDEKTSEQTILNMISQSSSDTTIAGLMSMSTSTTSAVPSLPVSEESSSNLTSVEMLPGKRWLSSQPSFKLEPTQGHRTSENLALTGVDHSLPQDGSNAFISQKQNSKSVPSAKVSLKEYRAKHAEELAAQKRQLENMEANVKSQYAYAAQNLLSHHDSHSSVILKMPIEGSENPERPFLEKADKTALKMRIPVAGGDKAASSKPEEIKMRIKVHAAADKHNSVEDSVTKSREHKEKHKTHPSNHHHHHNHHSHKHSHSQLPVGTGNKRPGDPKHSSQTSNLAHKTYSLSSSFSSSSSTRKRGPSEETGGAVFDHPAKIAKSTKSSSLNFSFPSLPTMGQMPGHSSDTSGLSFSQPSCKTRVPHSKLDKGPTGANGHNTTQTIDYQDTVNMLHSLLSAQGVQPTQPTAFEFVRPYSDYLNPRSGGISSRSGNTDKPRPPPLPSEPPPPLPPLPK
CDK9/cyclin T1, sequence (P50750 whole entry): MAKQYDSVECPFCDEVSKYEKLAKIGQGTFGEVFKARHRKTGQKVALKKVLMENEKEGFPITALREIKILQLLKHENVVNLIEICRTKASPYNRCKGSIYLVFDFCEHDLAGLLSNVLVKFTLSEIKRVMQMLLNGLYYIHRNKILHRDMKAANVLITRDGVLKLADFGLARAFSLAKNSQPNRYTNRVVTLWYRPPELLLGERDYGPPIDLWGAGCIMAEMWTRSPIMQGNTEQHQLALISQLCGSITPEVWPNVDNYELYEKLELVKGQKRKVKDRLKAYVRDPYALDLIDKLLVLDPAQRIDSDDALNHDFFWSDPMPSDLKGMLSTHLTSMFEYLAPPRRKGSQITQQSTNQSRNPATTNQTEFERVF

SMILES | inhibition [1] [%] | inhibition [2] [%] | inhibition of growth at 10 µM [3] [%] | inhibition of growth at 10 µM [4] [%] | inhibition of growth at 10 µM [5] [%] | inhibition of growth at 10 µM [6] [%] | inhibition of growth at 10 µM [7] [%] | IC50 [8] [µM] | IC50 [9] [µM] | GI50 [10] [µM] | GI50 [11] [µM] | GI50 [12] [µM] | GI50 [13] [µM] | GI50 [14] [µM] | Ratio IC50 [15] | Activity [16] [%] | Activity [17] [%] | Activity [18] [%] | Activity [19] [%]
CN1CC[C@H](c2c(O)cc(O)c3c(=O)cc(/C=C/c4ccccc4Cl)oc23)[C@H](O)C1 | 10 | 75 | 61 | 22 | 59 | 63 | 65 | 1.41 | 0.16 | 9 | 17 | 8 | 9 | 9 | 10 |  |  |  | 
CN1CC[C@H](c2c(O)cc(O)c3c(=O)cc(/C=C/c4ccc(Cl)cc4)oc23)[C@H](O)C1 | 2 | 71 | 58 | 12 | 88 | 10 | 70 | 3.3 | 0.31 | 8 | 31 | 2 | 49 | 5.6 | 10 |  |  |  | 
CC[C@@]1(O)C(=O)OCc2c1cc1n(c2=O)Cc2cc3ccccc3nc2-1 [CAMPTOTHECIN] |  |  |  |  |  |  |  |  |  |  |  |  |  |  |  | 42 | 26 | 31 | 3.3
Cc1cc(=O)c2c(O)cc(O)c([C@H]3CCN(C)C[C@H]3O)c2o1 [ROHITUKINE] |  |  | 83 | 33 | 2 | 15 | 12 |  |  | 10 | 19 | 19 | 28 | 25 |  |  |  |  | 
CN1CC[C@H](c2c(O)cc(O)c3c(=O)cc(/C=C/c4ccccc4F)oc23)[C@H](O)C1 | 9 | 60 | 62 | 25 | 60 | 62 | 68 | 1.52 | 0.26 | 8 | 20 | 3 | 8 | 7 |  |  |  |  | 
CN1CC[C@H](c2c(O)cc(O)c3c(=O)cc(/C=C/c4cccc(F)c4)oc23)[C@H](O)C1 | 53 | 88 | 60 | 67 | 67 | 83 | 61 | 0.466 | 0.029 | 8 | 7 | 2 | 3 | 8 |  |  |  |  | 
CN1CC[C@H](c2c(O)cc(O)c3c(=O)cc(/C=C/c4ccccc4)oc23)[C@H](O)C1 | 5.2 | 66 | 91 | 10 | 87 | 8 | 72 | 0.925 | 0.066 | 1 | 58 | 2 | 31 | 3.7 |  |  |  |  | 
CN1CC[C@H](c2c(O)cc(O)c3c(=O)cc(/C=C/c4cccc(Cl)c4)oc23)[C@H](O)C1 | 5 | 53 | 35 | 53 | 52 | 82 | 55 | 3 | 0.28 | 20 | 10 | 10 | 2 | 9 | 10 |  |  |  | 
Cc1cc(=O)c2c(O)c(CN3CCOCC3)c(O)c([C@H]3CCN(C)C[C@H]3O)c2o1 | 0 | 0 | 8 | 21 | 4 | 22 | 11 |  |  |  |  |  |  |  |  |  |  |  | 
Cc1cc(=O)c2c(O)c(CN3CCCC3C(=O)O)c(O)c([C@H]3CCN(C)C[C@H]3O)c2o1 (stereo partly drawn) | 17 | 0 | 16 | 0 | 10 | 21 | 30 |  |  |  |  |  |  |  |  |  |  |  | 
CN1CC[C@H](c2c(O)cc(O)c3c(=O)cc(/C=C/c4c5ccccc5cc5ccccc45)oc23)[C@H](O)C1 | 43 | 80 | 78 | 75 | 77 | 78 | 44 | 1.8 | 0.35 | 4 | > 100 | 4 | 5 | 4 |  |  |  |  | 
Cc1oc2c([C@H]3CCN(C)C[C@H]3O)c(O)cc(O)c2c(=O)c1C(O)c1cccc(Cl)c1Cl (stereo partly drawn) | 0 | 0 | 12 | 20 | 2 | 7 | 3 |  |  |  |  |  |  |  |  |  |  |  | 
Cc1cc(=O)c2c(O)c(CN3CCC(c4ccccc4)CC3)c(O)c([C@H]3CCN(C)C[C@H]3O)c2o1 | 0 | 6 | 26 | 22 | 16 | 23 | 21 |  |  |  |  |  |  |  |  |  |  |  | 
Cc1cc(=O)c2c(O)c(CN(C(C)C)C(C)C)c(O)c([C@H]3CCN(C)C[C@H]3O)c2o1 | 1 | 12 | 21 | 0 | 11 | 33 | 22 |  |  |  |  |  |  |  |  |  |  |  | 
Cc1oc2c([C@H]3CCN(C)C[C@H]3O)c(O)cc(O)c2c(=O)c1C(O)c1ccc(F)cc1 (stereo partly drawn) | 13 | 13 | 30 | 0 | 17 | 9 | 11 |  |  |  |  |  |  |  |  |  |  |  | 
Cc1cc(=O)c2c(O)cc(OCc3ccc([N+](=O)[O-])cc3)c([C@H]3CCN(C)C[C@H]3O)c2o1 | 0 | 5 | 14 | 23 | 12 | 39 | 14 |  |  |  |  |  |  |  |  |  |  |  | 
Cc1oc2c([C@H]3CCN(C)C[C@H]3O)c(O)cc(O)c2c(=O)c1C(O)c1ccc([N+](=O)[O-])cc1 (stereo partly drawn) | 6 | 8 | 0 | 24 | 2 | 4 | 5 |  |  |  |  |  |  |  |  |  |  |  | 
CN1CC[C@H](c2c(O)cc(O)c3c(=O)cc(/C=C/c4c(F)c(F)c(F)c(F)c4F)oc23)[C@H](O)C1 | 42 | 92 | 80 | 82 | 89 | 64 | 59 | 0.608 | 0.0115 | 3 | 2 | 1 | 8 | 8 | 52 |  |  |  | 
Cc1cc(=O)c2c(O)cc(OCc3ccccc3Br)c([C@H]3CCN(C)C[C@H]3O)c2o1 | 6 | 0 | 3 | 32 | 30 | 45 | 35 |  |  |  |  |  |  |  |  |  |  |  | 
